# ChEMBL document CHEMBL1158477, “Synthesis, in vivo evaluation, and molecular modeling studies of new pyrazolo[5,1-c][1,2,4]benzotriazine 5-oxide derivatives. Identification of a bifunctional hydrogen bond area related to the inverse agonism” (J Med Chem, 2009)
# The source made the active and inactive calls. No cut-off for these calls is given here.
# What was measured:
# [1] = organism: Bos taurus; test: Displacement of [3H]flumazenil from GABAA/Benzodiazepine receptor in bovine brain at 10 uM
# Summary of the method: (§1)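 Bovine brain membranes; displacement of specific [3H]flumazenil (Ro15-1788) binding. Percent inhibition measured at 10 μM; Ki determined only when inhibition at that concentration exceeded 80%. Ki given as mean ± SEM of five determinations.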
# [2] = Displacement of [3H]flumazenil from GABAA/Benzodiazepine receptor in bovine brain; set-up: species or system Bos taurus; summary of the method: as §1
# [3] = system: Mus musculus; test: Effect on motor coordination in CD1 albino mouse assessed as number of falls form rotarod at 3 mg/kg, po administered 60 mins before test measured for 30 seconds after 30 mins of drug infusion by rotarod test; assay type: functional
# Summary of the method: (§2)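 Rota-rod in male CD-1 mice with a pretest. Test substance given po in 1% CMC; falls from the rotating rod counted over 30 s, assessed 30 min after treatment.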
# [4] = system: Mus musculus; test: Effect on motor coordination in CD1 albino mouse assessed as number of falls form rotarod at 10 mg/kg, po […] measured for 30 seconds after 30 mins of dosing by rotarod test; assay type: functional; summary of the method: as §2
# [5] = system: Mus musculus; test: Anticonvulsant activity against pentylenetetrazole-induced shock in CD1 albino mouse assessed as shock latency at 3 mg/kg, po preincubated for 30 mins before pentylenetetrazole challenge measured for 30 mins (RVb=253.1 +/- 13 seconds); assay type: functional
# [6] = system: Mus musculus; test: Anticonvulsant activity against pentylenetetrazole-induced shock in CD1 albino mouse assessed as shock latency at 10 mg/kg, po preincubated for 30 mins before pentylenetetrazole challenge measured for 30 mins (RVb=253.1 +/- 13 seconds); assay type: functional
# [7] = system: Mus musculus; test: Anticonvulsant activity against pentylenetetrazole-induced convulsions in CD1 albino mouse assessed as convulsion latency at 3 mg/kg, po preincubated for 30 mins before pentylenetetrazole challenge measured for 30 mins (RVb=599 +/- 37.6 seconds); assay type: functional
# [8] = system: Mus musculus; test: Anticonvulsant activity against pentylenetetrazole-induced convulsions in CD1 albino mouse assessed as convulsion latency at 10 mg/kg, po preincubated for 30 mins before pentylenetetrazole challenge measured for 30 mins (RVb=599 +/- 37.6 seconds); assay type: functional
# [9] = system: Mus musculus; test: Effect on spontaneous motility in CD1 albino mouse assessed as number of movement on plane board at 3 mg/kg, po after 30 mins by hole-board test; assay type: functional
# Summary of the method: (§3)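 Hole-board test in male CD-1 mice: animals placed singly on the board and allowed to explore panel and holes. Test run 30 min after po dosing in 1% CMC (10 mL/kg). Hole entries (curiosity) and plane movements (spontaneous motility) counted; 10 mice per group, compared with CMC controls.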
# [10] = system: Mus musculus; test: Effect on spontaneous motility in CD1 albino mouse assessed as number of movement on plane board at 10 mg/kg, po after 30 mins by hole-board test; assay type: functional; summary of the method: as §3
# [11] = system: Mus musculus; test: Effect on explorative capacity in CD1 albino mouse assessed as curiosity-related number of head plugging activity on hole at 3 mg/kg, po after 30 mins by hole-board test; assay type: functional; summary of the method: as §3
# [12] = system: Mus musculus; test: Effect on explorative capacity in CD1 albino mouse assessed as curiosity-related number of head plugging activity on hole at 10 mg/kg, po after 30 mins by hole-board test; assay type: functional; summary of the method: as §3
# [13] = system: Mus musculus; test: Anxiolytic activity in CD1 albino mouse at 3 mg/kg, po after 30 mins by light/dark box test; assay type: functional, organism-based; set-up: dose 3 mg/kg
# Summary of the method: (§4)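 Male CD-1 mice (22-24 g) given test substance po in 1% CMC (10 mL/kg), tested 30 min later in a light/dark box. Transfers between compartments and time spent in the illuminated side were measured. Values are mean ± SEM of 15-20 mice; compared with controls.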
# [14] = system: Mus musculus; test: Anxiolytic activity in CD1 albino mouse at 10 mg/kg, po after 30 mins by light/dark box test; assay type: functional, organism-based; set-up: dose 10 mg/kg; summary of the method: as §4
# [15] = system: Mus musculus; test: Effect on learning and memory process in CD1 albino mouse assessed as improvement in retention latency at 3 mg/kg, po after 24 hrs by passive avoidance test; assay type: functional, organism-based; set-up: dose 3 mg/kg
# Summary of the method: (§5)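 Step-through passive avoidance in a two-compartment box (lit and dark compartments joined by a guillotine door). Male CD-1 mice dosed po (1% CMC) 30 min before training; retention tested 24 h later. Training and retention latencies recorded; mean ± SEM of 15-20 mice versus controls.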
# [16] = system: Mus musculus; test: Effect on learning and memory process in CD1 albino mouse assessed as improvement in retention latency at 10 mg/kg, po after 24 hrs by passive avoidance test; assay type: functional, organism-based; set-up: dose 10 mg/kg; summary of the method: as §5
# [17] = system: Mus musculus; test: Effect on ethanol-induced sleeping time in CD1 albino mouse assessed as increase in duration of loss of righting reflex at 10 mg/kg, po preincubated 30 mins before ethanol challenge; assay type: functional, organism-based; set-up: dose 10 mg/kg
# [18] = system: Mus musculus; test: Effect on ethanol-induced sleeping time in CD1 albino mouse assessed as increase in duration of loss of righting reflex at 3 mg/kg, po preincubated 30 mins before ethanol challenge; assay type: functional, organism-based; set-up: dose 3 mg/kg
# [19] = system: Mus musculus; test: Anxiolytic activity in CD1 albino mouse at 30 mg/kg, po after 30 mins by light/dark box test; assay type: functional, organism-based; set-up: dose 30 mg/kg; summary of the method: as §4
# [20] = system: Mus musculus; test: Anxiolytic activity in CD1 albino mouse at 30 mg/kg, po after 30 mins by light/dark box test in presence of flumazenil; assay type: functional, organism-based; set-up: dose 30 mg/kg
# Summary of the method: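 Light/dark box in male CD-1 mice. Test substance given po in 1% CMC 30 min before the test, with flumazenil 100 mg/kg ip (saline) co-treatment. Transfers between compartments and time in the lit side recorded. Mean ± SEM of 15-20 mice.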
# [21] = system: Mus musculus; test: Effect on learning and memory process in CD1 albino mouse assessed as decrease in retention latency at 10 mg/kg, po after 24 hrs by passive avoidance test; assay type: functional, organism-based; set-up: dose 10 mg/kg; summary of the method: as §5
# [22] = system: Mus musculus; test: Effect on ethanol-induced sleeping time in CD1 albino mouse assessed as increase in duration of loss of righting reflex at 30 mg/kg, po preincubated 30 mins before ethanol challenge; assay type: functional, organism-based; set-up: dose 30 mg/kg
Activity [1],Ki [2],Compound,also measured
45%,–,[O-][n+]1nc2c(Cl)cnn2c2cc(-c3ccccc3)ccc21,–
> 80%,2000 nM,[O-][n+]1nc2c(I)cnn2c2cc(/C=C/c3ccccc3)ccc21,–
> 80%,1 nM,COc1ccccc1COC(=O)c1ccc2c(c1)n1ncc(Cl)c1n[n+]2[O-],–
> 80%,1620 nM,CCCCCCCCOc1ccc2c(c1)n1ncc(I)c1n[n+]2[O-],–
> 80%,103 nM,CC(Cc1ccccc1)Oc1ccc2c(c1)n1ncc(I)c1n[n+]2[O-] (racemic),–
> 80%,5.8 nM,COc1ccccc1COC(=O)c1ccc2c(c1)n1ncc(C(F)(F)F)c1n[n+]2[O-],–
> 80%,1.2 nM,[O-][n+]1nc2c(I)cnn2c2cc(OCc3cccs3)ccc21,–

# Second part, the molecule before the results:
Compound,Activity [1],Ki [2],also measured
[O-][n+]1nc2ccnn2c2cc(OCc3ccccc3)ccc21,> 80%,116 nM,–
CCOC(=O)c1cnn2c1n[n+]([O-])c1ccc(-c3ccccc3)cc12,40%,–,–
[O-][n+]1nc2c(I)cnn2c2cc(OC3CCCCC3)ccc21,> 80%,188 nM,–
Ic1cnn2c1nnc1ccc(OCc3ccccc3)cc12,> 80%,1 nM,–
O=C(OCc1cccs1)c1cnn2c1n[n+]([O-])c1ccc(Oc3ccccc3)cc12,> 80%,0.7 nM,–
[O-][n+]1nc2c(I)cnn2c2cc(OCc3ccco3)ccc21,> 80%,0.8 nM,–
CC(COc1ccc2c(c1)n1ncc(I)c1n[n+]2[O-])c1ccccc1 (racemic),> 80%,160 nM,–
O=C(OCc1cccs1)c1cnn2c1n[n+]([O-])c1ccc(C(F)(F)F)cc12,> 80%,10 nM,–
[O-][n+]1nc2c(I)cnn2c2cc(OCc3ccncc3)ccc21,> 80%,1.3 nM,Activity [3]: 1.4; Activity [4]: 2.3; Activity [5]: 183 s; Activity [6]: 299 s; Activity [7]: 565.8 s; Activity [8]: 610.9 s; Activity [9]: 93.9; Activity [10]: 85.1; Activity [11]: 35.5; Activity [12]: 36.9; Activity [13]: inactive; Activity [14]: inactive; Activity [15]: Active; Activity [16]: Active; Activity [17]: inactive; Activity [18]: inactive
[O-][n+]1nc2c(I)cnn2c2cc(OCCc3ccccc3)ccc21,> 80%,43 nM,–
CC(Oc1ccc2c(c1)n1ncc(I)c1n[n+]2[O-])c1ccccc1 (racemic),–,3.4 nM,–
[O-][n+]1nc2c(I)cnn2c2cc(CCc3ccccc3)ccc21,> 80%,464 nM,–
"CC(Oc1ccc2c(c1)n1ncc(I)c1n[n+]2[O-])c1ccccc1 (single isomer, unassigned; (-))",> 80%,–,Activity [14]: Active; Activity [19]: Active; Activity [20]: inactive; Activity [21]: Active; Activity [17]: inactive; Activity [22]: inactive
